Source: PubChem
Hits are enriched below; roughly 2.3% of the tested compounds scored in any of these assays.
ARFGAP1 inh – inhibitors of rat ARFGAP1 GAP activity, primary screen, biochemical, fluorescence polarization, GDP tracer | ADP-ribosylation factor GTPase-activating protein 1 (Rattus norvegicus), Q62848 | Arfgap1-stimulated ARF1 GTP hydrolysis, GDP FP detection | inhibition, % at 16.5 µM | 360,000 tested, 0.26% active;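 active = inhibition above a per-plate limit, mean inhibition of low control wells plus 3 SD, cut at about 25% in these data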;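 note: 0% = DMSO wells with enzyme and 100% = wells lacking Arfgap1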
Target sequence (Q62848 1-136 limits assumed): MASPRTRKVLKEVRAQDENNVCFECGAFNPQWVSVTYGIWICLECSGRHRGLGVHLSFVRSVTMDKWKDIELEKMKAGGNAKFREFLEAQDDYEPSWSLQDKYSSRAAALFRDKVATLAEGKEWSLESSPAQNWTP
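Assay system: purified rat His6-Arfgap1 residues 1-136 (GAP domain); Reagent: human Δ17 ARF1 bound to GTP; Dosing: 16.5 µM single point, 1.26% DMSO; Times: GTP hydrolysis reaction 2 h at 25 °C; Signal: FP, GDP Alexa 633 tracer displaced from anti-GDP antibody, 620/688 nm; Measure: % inhibition from polarization.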
sPLA2-III inh – human group III sPLA2 inhibitors, primary screen, biochemical, QFRET, BODIPY PC-A2 liposome substrate | QFRET BODIPY PC-A2 liposome hydrolysis, fluorescence | inhibition, % at 12.2 µM | 370,000 tested, 0.56% active;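 active = inhibition above mean plus 3 SD of compounds lying within the high and low control bounds, cut at about 19% in these data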;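 note: 0% = median of test compound wells and 100% = no enzyme DMSO wells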
ASAP1 inh – inhibitors of human ASAP1 ArfGAP activity, primary screen, biochemical, fluorescence polarization. Arf-GAP with SH3 domain, ANK repeat and PH domain-containing protein 1 (Homo sapiens), …. ASAP1-stimulated ARF1 GTP hydrolysis, GDP FP detection. inhibition, % at 16.5 µM. 360,000 tested, 0.19% active. AID 624377, 2012; in the data active = inhibition above about 25%;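 note: 0% = vehicle with enzyme and substrate and 100% = no enzyme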
Target sequence (Q9ULH1 325-724 limits assumed): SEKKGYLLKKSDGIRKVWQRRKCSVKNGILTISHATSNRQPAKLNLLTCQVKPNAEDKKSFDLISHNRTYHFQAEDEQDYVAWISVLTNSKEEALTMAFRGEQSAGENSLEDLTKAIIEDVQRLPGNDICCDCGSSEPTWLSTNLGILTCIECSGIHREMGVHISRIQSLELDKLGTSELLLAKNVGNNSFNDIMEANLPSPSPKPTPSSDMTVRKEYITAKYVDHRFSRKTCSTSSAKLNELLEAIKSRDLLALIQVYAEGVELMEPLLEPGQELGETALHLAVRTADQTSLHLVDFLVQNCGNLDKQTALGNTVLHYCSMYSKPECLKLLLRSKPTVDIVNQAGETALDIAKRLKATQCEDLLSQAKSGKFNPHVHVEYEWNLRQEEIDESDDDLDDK
SKKanGAS inh – S. pyogenes SKKanGAS growth inhibitors in kanamycin, primary screen, streptokinase expression inhibitor project, SKKanGAS strain, BacTiter-Glo luminescence. 6 h. inhibition, % at 7.5 µM. 300,000 tested, 1.3% active. AID 1662, 2009;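 active = mean replicate score, as percent of positive control median, at least 50; inconclusive = mean below 50 but one replicate at or above 50; inactive = mean and every replicate below 50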;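 note: strain carries kanamycin resistance gene driven by streptokinase promoter and grows in 40 µg/ml kanamycin; loss of luminescence reflects streptokinase promoter inhibition or plain growth inhibition; 0% = median of DMSO wells and 100% = positive control at its reference dose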
Calb FLC – C. albicans growth inhibition with fluconazole, primary screen, CaCi-2 strain, Alamar Blue fluorescence. C. albicans CaCi-2 + fluconazole, 48 h. growth inhibition, % (test concentration not listed). 300,000 tested, 0.57% active;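 active = growth inhibition above about 58% in most replicates, limit read from the data, passing the limit was not always enough; inconclusive = exactly half the replicates above a set limit; inactive = most replicates below a set limit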;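 note: all wells also contain fluconazole at 8 µg/ml as a sub-toxic cotreatment; 0% = median of DMSO wells and 100% = median of geldanamycin control wells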
sPLA2 confirm – human group III sPLA2 inhibitors, confirmation, biochemical, QFRET, triplicate; recombinant hGIII-sPLA2, BODIPY PC-A2 QFRET fluorescence; 2,000 tested, 34% active; inhibition, % at 12.2 µM; shares compounds with sPLA2-III inh;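 active = mean inhibition across triplicates above the hit cutoff set in the earlier primary screen, cut at about 19% in these data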;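 note: 0% = enzyme with DMSO and 100% = DMSO wells lacking enzyme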
535nm interf – 535nm fluorescence optical interference, confirmation, artefact control for HGIII-sPLA2 inhibitor project, biochemical, QFRET; 2,000 tested, 8.5% active; inhibition, % at 12.2 µM; shares compounds with sPLA2-III inh; BODIPY FL product fluorescence interference;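 active = average inhibition above the solvent-only control mean plus 3 SD, cut at about 6% in these data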;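 note: 0% = DMSO with substrate plus product and 100% = DMSO with substrate alone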
535nm interf DR – 535nm fluorescence optical interference, dose response, artefact control for HGIII-sPLA2 inhibitor project, biochemical, QFRET. shares compounds with sPLA2-III inh. BODIPY FL product fluorescence interference, cell-free. IC50, µM. 240 tested, under 10 active. AID 743455, 2014;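 active = IC50 at or below 10 µM; inactive = IC50 above 10 µM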
An asterisk follows results filed as active; u = inconclusive; x = no result given.

SMILES	ARFGAP1 inh	sPLA2-III inh	ASAP1 inh	SKKanGAS inh	Calb FLC	sPLA2 confirm	535nm interf	others
CC1CCCN(S(=O)(=O)c2ccc(C(=O)Nc3nnc(-c4ccccn4)o3)cc2)C1 (stereo unspecified)	5	3	8	6	-6	x	x
Cc1cc2c(c(=O)o1)[C@@]1(C(=O)N(C)c3cc(Br)ccc31)C1=C(CCCC1=O)O2	-1	2	8	x	x	x	x
Cc1cccc(NC(=S)NNC(=O)c2ccc(O)cc2O)c1C	0	42*	-5	3	3	33*	3	535nm interf DR=>122
Cn1cc(/C=C2\SC(=S)N(N3CCOCC3)C2=O)c2ccccc21	5	21*	6	-4	7	6	0
NC(=S)NNC(=O)C12CC3CC(CC(C3)C1)C2	-4	21*	14	-24	1	9	0
CC1(C)CC(=O)C=C(Nc2ccc(Br)cn2)C1	8	21*	2	-2	-2	2	-8
COc1ccccc1/C=N\NC(=O)c1cccc(S(=O)(=O)N(C)C)c1	x	9	x	x	x	x	x
C/C(=N\Nc1cccc(Cl)c1)c1ccncc1	-8	-1	22	-4	-34	x	x
CN1OC[C@@H]2CN[C@H](c3ccc(-n4ccnc4)cc3)C[C@@H]21	-1	1	-10	x	x	x	x
CCN(CC)c1ccc(/C=N/NC(=O)c2cc(C)nc3ccccc23)cc1	3	-4	0	-1	-1	x	x
COCCN(CCOC)S(=O)(=O)c1ccc(C(=O)Nc2nnc(COC)o2)cc1	-1	-1	7	-4	24	x	x
S=C(/N=c1/sccn1Cc1ccccc1)NC1CC1	-3	20*	-1	-8	24	18	-6
CCOC(=O)[C@H]1[C@H]2COc3cc(OC)ccc3[C@@H]2N2C(=O)c3cc(F)ccc3NC(=O)[C@@]12C	9	31*	-2	x	x	11	-9
CCOc1ccc(/C=N/n2c(C)nnc2C)cc1OC	4	2	-2	-6	-37	x	x
Cc1nn(C)c(Cl)c1C(=O)NCC(=O)O	-3	2	4	1	-3	x	x
Cc1n[nH]c(=S)n1/N=C/c1ccccc1	0	22*	9	-1	1	21*	-6
Cc1ccc(C2CC2C(=O)NNC(=S)Nc2ccc(Cl)cc2)cc1 (stereo unspecified)	-1	21*	7	0	-18	9	12*
O=C(CSc1nnc(-c2ccncc2)n1-c1ccc(Cl)cc1)c1ccc(Cl)c(Cl)c1	x	-32	x	x	x	x	x
C=CCn1c(O)c(N=NC(=S)Nc2ccccc2F)c2cc(S(=O)(=O)N3CCOCC3)ccc21	-1	21*	5	18	71	26*	-11
O=C(Nc1ccc(C(F)(F)F)cc1)C1(c2ccccc2)CC1	-2	25*	4	-1	-10	4	-11
COc1ccc(C(=O)NC(=S)Nc2cccc(NC(=O)c3ccco3)c2)cc1[N+](=O)[O-]	15	28*	11	21	2	10	2
O=C(NCc1ccccc1)[C@@H]1CCCN1C(=O)[C@H]1CCCN1C(=O)c1ccccc1C(F)(F)F	-5	3	-2	x	x	x	x
Cc1nc(C(F)(F)F)ccc1C(=O)N1CCC1(C)C(=O)NS(=O)(=O)c1ccc(C(C)(C)C)cc1 (stereo unspecified)	-6	-10	6	x	x	x	x
COc1ccc(CC(N)c2csc(NC(=O)c3cc(C(C)(C)C)nn3Cc3ccccc3)n2)cc1 (stereo unspecified)	10	24*	-1	x	x	4	-5
COc1ccc(-c2nnc(SCC(=O)N/N=C(\C)c3ccc(-c4ccccc4)cc3)n2-c2ccc(C)cc2)cc1	x	-1	x	x	x	x	x
SMILES	ARFGAP1 inh	sPLA2-III inh	ASAP1 inh	SKKanGAS inh	Calb FLC	sPLA2 confirm	535nm interf	others
COc1ccc2[nH]c(N=Nc3ccccc3C)c(O)c2c1	0	25*	-4	-7	-9	10	2
CCCCNC(=O)C[C@H]1C[C@@]2(C(=O)OC)C(=C[C@H](COCc3ccccc3)O[C@@H]2C)N(Cc2cccc3ccccc23)C1=O	x	-7	x	x	x	x	x
O=C(CCc1ccccc1)N[C@H]1[C@H](OC(=O)c2ccco2)CCC[C@@]12C(=O)N(Cc1ccccc1)c1ccccc12	x	-7	x	x	x	x	x
Cc1ccccc1NC(=O)Nc1ccccn1	3	20*	-6	0	-4	0	-4
CN(C)c1ccc(/C=N\Nc2nc(-c3ccccc3)cc(=O)[nH]2)cc1	9	20*	7	6	22	7	2
CN(C)C(=O)N1CCN(C(=O)[C@H](CCc2ccccc2)NC(=O)[C@H]2O[C@@H](n3cnc4c(N)ncnc43)[C@H](O)[C@@H]2O)CC1	1	-1	-5	x	x	x	x
COc1cc(C(=O)NC2CCCCN(Cc3cccc(Cl)c3)C2=O)cc(OC)c1OC (stereo unspecified)	x	2	x	x	x	x	x
COc1ccc(C(=O)NC(=S)NNC(=O)CNC(=O)C2CCCCC2)cc1	6	-5	24	8	-1	x	x
C[C@H]1CN([C@@H](C)CO)C(=O)CCCn2nncc2CO[C@@H]1CN(C)S(=O)(=O)c1cccs1	5	7	-12	x	x	x	x
CCc1c(C)sc(NC(=O)c2cccs2)c1C#N	-5	20*	1	-4	56	25*	-3
Cc1ccc(-n2c(SCC(=O)C(C)(C)C)nnc2-c2cccc(C)c2)cc1	x	1	x	x	x	x	x
Cc1cc(C)c2nc(NNC(=O)c3ccc(S(=O)(=O)N4CCCC(C)C4)cc3)sc2c1 (stereo unspecified)	14	36*	8	92*	12	46*	6.5*
C=CCn1c(O)c(N=NC(=S)Nc2ccccc2F)c2ccccc21	3	20*	1	101*	-5	32*	13*
Clc1ccc(OCCOc2ccc(Br)nc2Br)c(Cl)c1	x	-1	x	x	x	x	x
COC(=O)C(NC(C)=O)(Nc1ccc(C)cn1)C(F)(F)F (stereo unspecified)	8	20*	1	-9	6	4	-6
CC(C)CC(=O)NC(=S)NNC(=O)c1ccc(NC(=O)C2CCCCC2)cc1	-6	21*	-6	88*	75*	37*	-10	535nm interf DR=>122
